Square brackets hold non-standard residues; d marks the D form. Peptide text beside a SMILES is read from it. Phe(4-NO2) = N[C@@H](Cc1ccc([N+](=O)[O-])cc1)C(=O)O; NMeY = CN[C@@H](Cc1ccc(O)cc1)C(=O)O; NMeF = CN[C@@H](Cc1ccccc1)C(=O)O; Sar = CNCC(=O)O
Columns and labels:
[1] = target: Delta-type opioid receptor (Mus musculus, UniProt P32300); assay: Evaluated for inhibitory activity against Opioid receptor delta 1 of mouse vas deferens (MVD).; format: tissue-based
Mu-type opioid receptor [2] = target: T1, Mu-type opioid receptor (Cavia porcellus, UniProt P97266); assay: Binding affinities against Opioid receptor mu 1 of guinea pig brain membrane using [3H]DAGO as the radioligand using competition binding assays.
T1 sequence (P97266 whole entry): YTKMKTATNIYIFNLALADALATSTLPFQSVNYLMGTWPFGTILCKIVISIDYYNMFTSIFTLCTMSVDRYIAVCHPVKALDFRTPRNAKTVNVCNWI
Outline: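 μ-site competition binding on crude P2 membranes from male Hartley guinea pig brain (1 g original wet weight/20 mL, 50 mM Tris-HCl pH 7.6) with 5 nM [3H]DAGO and varied competitor, 60 min at 25 °C. GF/B filtration (1% polyethylenimine presoaked), six ice-cold buffer rinses, scintillation counting. Nonspecific binding with 10 μM levallorphan. Mean of five or six determinations ± SEM.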

Mu-type opioid receptor [3] = target: T1, Mu-type opioid receptor; assay: Evaluated for inhibitory activity against Opioid receptor mu 1 of guinea pig ileum (GPI); format: tissue-based
Mus musculus [4] = assay: Evaluated for analgesic effect using mouse tail-pinch test after intravenous administration; 1.97-5.67; format: functional
Outline: (§1)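 Mice, intravenous dosing, tail-pinch analgesia test. Four doses per compound, each dose tested on at least eight animals, giving ED50 in mg/kg.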

Mus musculus [5] = assay: Evaluated for analgesic effect using mouse tail-pinch test after intravenous administration; 0.25-2.26; format: functional; outline: as §1
Mus musculus [6] = assay: Evaluated for analgesic effect using mouse tail-pinch test after intravenous administration; 0.35-1.71; format: functional; outline: as §1
Mus musculus [7] = assay: Evaluated for analgesic effect using mouse tail-pinch test after intravenous administration; format: functional; outline: as §1
Mus musculus [8] = assay: Evaluated for analgesic effect using mouse tail-pinch test after intravenous administration; 1.27-3.29; format: functional; outline: as §1
Mus musculus [9] = assay: Evaluated for analgesic effect using mouse tail-pinch test after intravenous administration; 2.21-9.32; format: functional; outline: as §1
Mus musculus [10] = assay: Evaluated for analgesic effect using mouse tail-pinch test after intravenous administration; 0.11-0.52; format: functional; outline: as §1
Mus musculus [11] = assay: Evaluated for analgesic effect using mouse tail-pinch test after intravenous administration; 0.64-2.34; format: functional; outline: as §1

Chain of Delta-type opioid receptor (P32300 whole entry): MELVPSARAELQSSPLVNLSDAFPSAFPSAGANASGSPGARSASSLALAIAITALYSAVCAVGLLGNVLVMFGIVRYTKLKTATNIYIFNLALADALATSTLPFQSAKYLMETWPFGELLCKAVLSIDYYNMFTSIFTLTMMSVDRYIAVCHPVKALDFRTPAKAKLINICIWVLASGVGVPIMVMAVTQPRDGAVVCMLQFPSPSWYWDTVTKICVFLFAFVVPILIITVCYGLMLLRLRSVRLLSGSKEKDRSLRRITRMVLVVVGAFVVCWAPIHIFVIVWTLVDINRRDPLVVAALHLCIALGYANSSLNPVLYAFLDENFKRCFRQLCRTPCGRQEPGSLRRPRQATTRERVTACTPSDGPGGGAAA

| Compound | IC50 [1] [nM] | IC50 (Mu-type opioid receptor [3]) [nM] | also measured |
| --- | --- | --- | --- |
| CN[C@@H](Cc1ccc(O)cc1)C(=O)NCC(=O)NCC(=O)N[C@@H](Cc1ccccc1)C(=O)N[C@@H](CC(C)C)C(=O)N[C@@H](CCCNC(=N)N)C(=O)N(C)[C@@H](CCCNC(=N)N)C(=O)N[C@H](CC(C)C)C(N)=O | 4.8 | 0.5 | Ki (Mu-type opioid receptor [2]): 3.34 nM |
| CCNC(=O)[C@H](CC(C)C)NC(=O)[C@H](CCCN=C(N)N)NC(=O)[C@H](CCCN=C(N)N)NC(=O)[C@H](CC(C)C)NC(=O)[C@@H](Cc1ccccc1)NC(=O)CNC(=O)CNC(=O)[C@H](Cc1ccc(O)cc1)NC | – | – | ED50 (Mus musculus [4]): 3.34 mg/kg |
| CN[C@@H](Cc1ccc(O)cc1)C(=O)NCC(=O)NCC(=O)N[C@@H](Cc1ccccc1)C(=O)N[C@@H](CC(C)C)C(=O)N[C@@H](CCCN=C(N)N)C(=O)N[C@@H](CCCN=C(N)N)C(=O)N[C@@H](CC(C)C)C(N)=O | – | > 3000 | – |
| CCCCCCNC(=O)[C@@H](CC(C)C)NC(=O)[C@H](CCCNC(=N)N)NC(=O)[C@H](CCCNC(=N)N)NC(=O)[C@H](CC(C)C)NC(=O)[C@H](Cc1ccccc1)NC(=O)CNC(=O)CNC(=O)[C@H](Cc1ccc(O)cc1)NC | 22.3 | 6.6 | – |
| CCNC(=O)[C@@H](CC(C)C)NC(=O)[C@H](CCCN=C(N)N)N(C)C(=O)[C@H](CCCN=C(N)N)NC(=O)[C@H](CC(C)C)NC(=O)[C@H](Cc1ccccc1)NC(=O)CNC(=O)CNC(=O)[C@H](Cc1ccc(O)cc1)NC | – | – | ED50 (Mus musculus [5]): 0.75 mg/kg |
| CCNC(=O)[C@@H](CC(C)C)NC(=O)[C@H](CCCN=C(N)N)N(C)C(=O)[C@H](CCCN=C(N)N)NC(=O)[C@H](CC(C)C)NC(=O)[C@H](Cc1ccc([N+](=O)[O-])cc1)NC(=O)CNC(=O)CNC(=O)[C@H](Cc1ccc(O)cc1)NC [listing 1 of 2 here] | – | – | ED50 (Mus musculus [6]): 0.77 mg/kg |
| CN[C@@H](Cc1ccc(O)cc1)C(=O)N[C@@H](C)C(=O)NCC(=O)N[C@@H](Cc1ccccc1)C(=O)N[C@@H](CC(C)C)C(=O)N[C@@H](CCCN=C(N)N)C(=O)N[C@@H](CCCN=C(N)N)C(=O)N[C@@H](CC(C)C)C(N)=O (H-[NMeY]AGFLRRL-NH2) | – | – | ED50 (Mus musculus [7]): > 5 mg/kg |
| CN[C@@H](Cc1ccc(O)cc1)C(=O)NCC(=O)NCC(=O)N(C)[C@@H](Cc1ccccc1)C(=O)N[C@@H](CC(C)C)C(=O)N[C@@H](CCCNC(=N)N)C(=O)N[C@@H](CCCNC(=N)N)C(=O)N[C@@H](CC(C)C)C(N)=O (H-[NMeY]GG[NMeF]LRRL-NH2) | 121 | 26.7 | – |
| CC(C)C[C@H](NC(=O)[C@H](CCCNC(=N)N)NC(=O)[C@H](CCCNC(=N)N)NC(=O)[C@H](CC(C)C)NC(=O)[C@H](Cc1ccccc1)NC(=O)CNC(=O)CN(C)C(=O)[C@@H](N)Cc1ccc(O)cc1)C(N)=O (H-Y[Sar]GFLRRL-NH2) | 1770 | 897 | – |
| CN[C@@H](Cc1ccc(O)cc1)C(=O)NCC(=O)NCC(=O)N[C@H](Cc1ccccc1)C(=O)N[C@H](CC(C)C)C(=O)N[C@@H](CCCNC(=N)N)C(=O)N[C@@H](CCCNC(=N)N)C(=O)N[C@@H](CC(C)C)C(N)=O | > 1740 | 82 | ED50 (Mus musculus [7]): > 6 mg/kg |
| CCNC(=O)[C@@H](CC(C)C)NC(=O)[C@H](CCCN=C(N)N)N(C)C(=O)[C@H](CCCN=C(N)N)NC(=O)[C@@H]1CSSC[C@@H](NC(=O)[C@@H](N)Cc2ccc(O)cc2)C(=O)NCC(=O)N[C@@H](Cc2ccccc2)C(=O)N1 [listing 1 of 2 here] | 0.13 | 0.007 | Ki (Mu-type opioid receptor [2]): 0.85 nM |
| CCCCCCNC(=O)[C@H](CC(C)C)NC(=O)[C@H](CCCN=C(N)N)NC(=O)[C@H](CCCN=C(N)N)NC(=O)[C@H](CC(C)C)NC(=O)[C@@H](Cc1ccccc1)NC(=O)CNC(=O)CNC(=O)[C@H](Cc1ccc(O)cc1)NC | – | – | ED50 (Mus musculus [7]): > 7 mg/kg |
| CN[C@@H](Cc1ccc(O)cc1)C(=O)NCC(=O)NCC(=O)N[C@@H](Cc1ccccc1)C(=O)N[C@@H](CC(C)C)C(=O)N(C)[C@@H](CCCN=C(N)N)C(=O)N[C@@H](CCCN=C(N)N)C(=O)N[C@H](CC(C)C)C(N)=O [listing 1 of 2 here] | 114 | 20.6 | – |
| CC[C@H](C)[C@H](NC(=O)[C@H](CCCNC(=N)N)NC(=O)[C@H](CCCNC(=N)N)NC(=O)[C@H](CC(C)C)NC(=O)[C@H](Cc1ccccc1)NC(=O)CNC(=O)CNC(=O)[C@@H](N)Cc1ccc(O)cc1)C(N)=O | 3 | 0.2 | Ki (Mu-type opioid receptor [2]): 7.16 nM |
| CN[C@@H](Cc1ccc(O)cc1)C(=O)NCC(=O)NCC(=O)N[C@@H](Cc1ccccc1)C(=O)N[C@@H](CC(C)C)C(=O)N[C@@H](CCCCN=C(N)N)C(=O)N[C@@H](CCCN=C(N)N)C(=O)N[C@H](CC(C)C)C(N)=O [listing 1 of 2 here] | 12 | 2.6 | – |
| CN[C@@H](Cc1ccc(O)cc1)C(=O)NCC(=O)NCC(=O)N[C@H](Cc1ccccc1)C(=O)N[C@@H](CC(C)C)C(=O)N[C@@H](CCCN=C(N)N)C(=O)N(C)[C@@H](CCCN=C(N)N)C(=O)N[C@@H](CC(C)C)C(N)=O | – | – | ED50 (Mus musculus [8]): 2.04 mg/kg |
| CC(C)C[C@H](NC(=O)[C@H](CCCN=C(N)N)NC(=O)[C@H](CCCN=C(N)N)NC(=O)[C@H](CC(C)C)NC(=O)[C@H](Cc1ccccc1)NC(=O)CNC(=O)CN(C)C(=O)[C@@H](N)Cc1ccc(O)cc1)C(N)=O (H-Y[Sar]GFLRRL-NH2) | – | – | ED50 (Mus musculus [7]): > 10 mg/kg |
| CN[C@@H](Cc1ccc(O)cc1)C(=O)N[C@@H](C)C(=O)NCC(=O)N[C@@H](Cc1ccccc1)C(=O)N[C@@H](CC(C)C)C(=O)N[C@@H](CCCNC(=N)N)C(=O)N[C@@H](CCCNC(=N)N)C(=O)N[C@@H](CC(C)C)C(N)=O (H-[NMeY]AGFLRRL-NH2) | 25.7 | 13.9 | Ki (Mu-type opioid receptor [2]): 1.25 nM |
| CN[C@@H](Cc1ccc(O)cc1)C(=O)NCC(=O)NNC(=O)N[C@@H](Cc1ccccc1)C(=O)N[C@@H](CC(C)C)C(=O)N[C@@H](CCCNC(=N)N)C(=O)N[C@@H](CCCNC(=N)N)C(=O)N[C@H](CC(C)C)C(N)=O | 62.4 | 18.6 | – |
| CN[C@@H](Cc1ccc(O)cc1)C(=O)NCC(=O)NCC(=O)N[C@@H](Cc1ccccc1)C(=O)N(C)[C@@H](CC(C)C)C(=O)N[C@@H](CCCNC(=N)N)C(=O)N[C@@H](CCCNC(=N)N)C(=O)N[C@H](CC(C)C)C(N)=O | 25.3 | 11.9 | – |
| CN[C@@H](Cc1ccc(O)cc1)C(=O)NCC(=O)NCC(=O)N[C@@H](Cc1ccccc1)C(=O)N[C@@H](CC(C)C)C(=O)N[C@@H](CCCCN=C(N)N)C(=O)N[C@@H](CCCN=C(N)N)C(=O)N[C@H](CC(C)C)C(N)=O [listing 2 of 2 here] | – | – | ED50 (Mus musculus [7]): > 8 mg/kg |
| CN[C@@H](Cc1ccc(O)cc1)C(=O)NCC(=O)NCC(=O)N[C@@H](Cc1ccccc1)C(=O)N[C@H](C)C(=O)N[C@@H](CCCNC(=N)N)C(=O)N[C@@H](CCCNC(=N)N)C(=O)N[C@H](CC(C)C)C(N)=O | 9800 | 6000 | – |
| CN[C@@H](Cc1ccc(O)cc1)C(=O)NCC(=O)NCC(=O)N[C@@H](Cc1ccccc1)C(=O)N[C@@H](CC(C)C)C(=O)N(C)[C@@H](CCCN=C(N)N)C(=O)N[C@@H](CCCN=C(N)N)C(=O)N[C@H](CC(C)C)C(N)=O [listing 2 of 2 here] | – | – | ED50 (Mus musculus [9]): 4.54 mg/kg |
| CCNC(=O)[C@@H](CC(C)C)NC(=O)[C@H](CCCN=C(N)N)N(C)C(=O)[C@H](CCCN=C(N)N)NC(=O)[C@@H]1CSSC[C@@H](NC(=O)[C@@H](N)Cc2ccc(O)cc2)C(=O)NCC(=O)N[C@@H](Cc2ccccc2)C(=O)N1 [listing 2 of 2 here] | – | – | ED50 (Mus musculus [10]): 0.22 mg/kg |
| CN[C@@H](Cc1ccc(O)cc1)C(=O)NCC(=O)NCC(=O)N[C@H](Cc1ccccc1)C(=O)N[C@H](C)C(=O)N[C@@H](CCCN=C(N)N)C(=O)N[C@@H](CCCN=C(N)N)C(=O)N[C@@H](CC(C)C)C(N)=O | – | – | ED50 (Mus musculus [7]): > 20 mg/kg |
| CN[C@@H](Cc1ccc(O)cc1)C(=O)NCC(=O)N[C@H](C)C(=O)N[C@@H](Cc1ccccc1)C(=O)N[C@@H](CC(C)C)C(=O)N[C@@H](CCCN=C(N)N)C(=O)N[C@@H](CCCN=C(N)N)C(=O)N[C@@H](CC(C)C)C(N)=O | 210 | 12.7 | – |
| CCNC(=O)[C@@H](CC(C)C)NC(=O)[C@H](CCCNC(=N)N)NC(=O)[C@H](CCCNC(=N)N)NC(=O)[C@H](CC(C)C)NC(=O)[C@H](Cc1ccccc1)NC(=O)CNC(=O)CNC(=O)[C@H](Cc1ccc(O)cc1)NC | 4.6 | 0.7 | – |
| CN[C@@H](Cc1ccc(O)cc1)C(=O)NCC(=O)NCC(=O)N[C@@H](Cc1ccc([N+](=O)[O-])cc1)C(=O)N[C@@H](CC(C)C)C(=O)N[C@@H](CCCN=C(N)N)C(=O)N[C@@H](CCCN=C(N)N)C(=O)N[C@@H](CC(C)C)C(N)=O (H-[NMeY]GG[Phe(4-NO2)]LRRL-NH2) | 3.8 | 1.3 | ED50 (Mus musculus [11]): 1.23 mg/kg; Ki (Mu-type opioid receptor [2]): 1.01 nM |
| CCNC(=O)[C@@H](CC(C)C)NC(=O)[C@H](CCCN=C(N)N)N(C)C(=O)[C@H](CCCN=C(N)N)NC(=O)[C@H](CC(C)C)NC(=O)[C@H](Cc1ccc([N+](=O)[O-])cc1)NC(=O)CNC(=O)CNC(=O)[C@H](Cc1ccc(O)cc1)NC [listing 2 of 2 here] | 3.7 | 0.5 | Ki (Mu-type opioid receptor [2]): 1.74 nM |
| CCNC(=O)[C@@H](CC(C)C)NC(=O)[C@H](CCCNC(=N)N)N(C)C(=O)[C@H](CCCNC(=N)N)NC(=O)[C@H](CC(C)C)NC(=O)[C@H](Cc1ccccc1)NC(=O)CNC(=O)CNC(=O)[C@H](Cc1ccc(O)cc1)NC | 7.4 | 0.3 | Ki (Mu-type opioid receptor [2]): 4.51 nM |

From ChEMBL document CHEMBL1124934, “Synthesis and structure-activity relationships of dynorphin A-(1-8) amide analogues” (J Med Chem, 1990)
